Data set [1] is described as follows: folding enthalpy; higher = less favourable; fluorescence melt of hairpins on a sequencing array, two-state fit. The note with it: sodium 0.088 M. Put shortly:
(§1)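 In 50 mM Na-HEPES pH 8.0 containing 25 mM NaCl, hairpins from the library on a sequenced MiSeq flow cell were imaged for Cy3 fluorescence at 2.5 °C steps up to 60 °C, with Cy3 and quencher oligos annealed. After normalisation to pre-quench Cy3 and to control constructs, two-state fits with bootstrapping gave melting temperature and folding enthalpy. Four replicates were combined by inverse-variance weighting, and fitted temperatures were shifted up by 9.35 °C to match UV melts.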

Data set [2] in a line: melting temperature; fluorescence melt of hairpins on a sequencing array, two-state fit, raised by 9.35 °C to match UV melts. The note with it: sodium 0.088 M. Put shortly:
as §1

Drawing on the array DNA melting data of Ke et al. (doi:10.1101/2024.01.08.574731), this text covers folding enthalpy and Tm for 37 sequences.

GGTTCCGCGAAAGCGACC (((..(((....)))))): in data set [1], the folding enthalpy was -8.82 kcal/mol. The Tm in data set [2] amounted to 28.4 °C.

With GATCTAGTATTAGATC ((((((....)))))), the folding enthalpy in data set [1] is -37.5 kcal/mol. The Tm in data set [2] was 47.1 °C.

Take GAGTGTACGAAAGTACTC (((..(((....)))))): in data set [1], the folding enthalpy was -11.7 kcal/mol. Moreover, the Tm in data set [2] came out at 32.8 °C.

Regarding GCTACGCGAAAGCATTGC ((.(.((....)).).)), the folding enthalpy in data set [1] is -12.7 kcal/mol. In addition, the Tm in data set [2] is 38.7 °C.

Turning to GCGGGTACGAAAGTACGC (((..(((....)))))), the folding enthalpy in data set [1] was -13.8 kcal/mol. Further, the Tm in data set [2] stood at 51.5 °C.

As to GATCCGGGTTCGGATC ((((((....)))))), in data set [1], the folding enthalpy was -44.7 kcal/mol. Further, the Tm in data set [2] was 58.5 °C.

With GATCACCTACGTGATC ((((((....)))))), the folding enthalpy in data set [1] was -43 kcal/mol. The Tm in data set [2] was 56.6 °C.

As to GATCAGATTGCTGATC ((((((....)))))), the folding enthalpy in data set [1] was -39.4 kcal/mol. Moreover, in data set [2], the Tm worked out at 49.5 °C.

Turning to GGTGAATCGAAAGATACC (((..(((....)))))), the folding enthalpy in data set [1] is -16.8 kcal/mol. In addition, the Tm in data set [2] worked out at 29.8 °C.

GCTTTAGGAAACTAGAGC (((.(((....))).))): the folding enthalpy in data set [1] is -31.9 kcal/mol. The Tm in data set [2] is 35.4 °C.

Turning to GATCGGCGCTCCGATC ((((((....)))))), the folding enthalpy in data set [1] is -37.8 kcal/mol. In data set [2], the Tm was 56.9 °C.

Regarding CGCGGAAATGTCCGCG ((((((....)))))), the folding enthalpy in data set [1] was -32.5 kcal/mol. Also, the Tm in data set [2] was 69.1 °C.

Consider GAAGGAGGAAACTTCTTC ((((.((....)).)))), for which the folding enthalpy in data set [1] was -35.7 kcal/mol. In addition, the Tm in data set [2] amounted to 46.8 °C.

Take GCACCCGGAAACGGACGC ((..(((....)))..)): the folding enthalpy in data set [1] was -19.6 kcal/mol. In addition, the Tm in data set [2] stood at 38.7 °C.

For the sequence GGTGGTGGAAACGCCATC (.(((.(....).))).), in data set [1], the folding enthalpy was -22.8 kcal/mol. Moreover, in data set [2], the Tm worked out at 46.6 °C.

As to GCACCGCGAAAGCGTAGC ((..(((....)))..)), the folding enthalpy in data set [1] was -12.3 kcal/mol. The Tm in data set [2] was 41.2 °C.

Consider GCTCTCGAAAGAGCCAGC ((((((....)))..))), for which the folding enthalpy in data set [1] is -11.3 kcal/mol. For the same sequence, the Tm in data set [2] turned out to be 37.5 °C.

With GCTGTAACGAAAGTTAGC (((..(((....)))))), the folding enthalpy in data set [1] was -20.5 kcal/mol. Moreover, the Tm in data set [2] is 35 °C.

With GATCAGTGTTCTGATC ((((((....)))))), in data set [1], the folding enthalpy was -37.3 kcal/mol. Further, the Tm in data set [2] amounted to 50.2 °C.

As for GTTCGCCGAAAGGCTAAC (((.(((....))).))), the folding enthalpy in data set [1] was -19.6 kcal/mol. For the same sequence, the Tm in data set [2] was 44.7 °C.

Take GTACTGCGAAAGCATTAC (((.(((....))).))): the folding enthalpy in data set [1] is -22.5 kcal/mol. Also, in data set [2], the Tm came out at 41.7 °C.

On to GATCATTGGCATGATC ((((((....)))))), for which the folding enthalpy in data set [1] is -30.3 kcal/mol. Also, in data set [2], the Tm was 45.5 °C.

In the case of GATCGCGGAAACGTGATC ((((.((....)).)))), the folding enthalpy in data set [1] was -38.6 kcal/mol. Also, in data set [2], the Tm stood at 57.5 °C.

In the case of CGTACGGAAACGTACACG ((((((....)))..))), in data set [1], the folding enthalpy was -11.5 kcal/mol. For the same sequence, the Tm in data set [2] was found to be 39.9 °C.

As to GTTGTCGAAAGACTTAAC ((((((....)))..))), in data set [1], the folding enthalpy is -10 kcal/mol. In data set [2], the Tm came out at 27.2 °C.

With GATTTGGGAAACCAGATC (((.(((....))).))), in data set [1], the folding enthalpy is -35.9 kcal/mol. Moreover, the Tm in data set [2] is 37.7 °C.

In the case of GATTCCGGAAACGGAGTC ((.((((....)))).)), the folding enthalpy in data set [1] is -23.8 kcal/mol. The Tm in data set [2] came to 47.6 °C.

Turning to GGGTAGCGAAAGCTGCCC (((.(((....))).))), in data set [1], the folding enthalpy was -33.5 kcal/mol. Besides, in data set [2], the Tm worked out at 69.2 °C.

GAGGCCGAAAGGCGGCTC ((((((....)))..))): in data set [1], the folding enthalpy was -12.8 kcal/mol. Moreover, in data set [2], the Tm worked out at 55.9 °C.

On to GAAACGGGAAACCGCTTC (((.(((....))).))), for which the folding enthalpy in data set [1] is -24.2 kcal/mol. Also, in data set [2], the Tm turned out to be 40.4 °C.

For GGCGCCGAAAGGCCGGCC ((((((....)))..))), in data set [1], the folding enthalpy is -17.2 kcal/mol. Besides, the Tm in data set [2] is 58.7 °C.

On to GGCCCTGGAAACAGGGTC (.(((((....))))).), for which the folding enthalpy in data set [1] is -36 kcal/mol. In addition, in data set [2], the Tm was 58.9 °C.

Consider GCCTAGCGAAAGCAACGC ((.(.((....)).).)), for which the folding enthalpy in data set [1] was -8.35 kcal/mol. The Tm in data set [2] came to 23.8 °C.

As for GTCGGCGAAAGCCAGGAC ((((((....)))..))), the folding enthalpy in data set [1] was -13.7 kcal/mol. Also, the Tm in data set [2] was found to be 49.9 °C.

For GTTCTCGAAAGAGCAAC ((((((....))).))), the folding enthalpy in data set [1] was -17 kcal/mol. Besides, the Tm in data set [2] was 32.7 °C.

Turning to GAGGAAGGAAACTTCCCC (.(((((....))))).), the folding enthalpy in data set [1] was -11 kcal/mol. The Tm in data set [2] worked out at 35.2 °C.

GGGGTTGGAAACAACCTC (.(((((....))))).): the folding enthalpy in data set [1] is -31.5 kcal/mol. For the same sequence, the Tm in data set [2] was determined as 52.5 °C.
